Test results as given in ChEMBL document CHEMBL3621045, “Structural Insights Lead to a Negamycin Analogue with Improved Antimicrobial Activity against Gram-Negative Pathogens” (ACS Med Chem Lett, 2015).
In brackets after ≈: the same amount, converted by molar mass.

How the values were obtained:
Klebsiella pneumoniae = assay: Antibacterial activity against Klebsiella pneumoniae ATCC 700603; assay type: functional
Pseudomonas aeruginosa [1] = assay: Antibacterial activity against mexABCDXY-deficient Pseudomonas aeruginosa PAO1; assay type: functional
Escherichia coli [2] = assay: Inhibition of transcription-translation process in Escherichia coli; assay type: functional; conditions: Escherichia coli
Escherichia coli [3] = assay: microbe, parasite or virus in culture; conditions: ATCC 25922
Escherichia coli [4] = assay: microbe, parasite or virus in culture; conditions: ATCC 25922; remark: listed apart in the source
Acinetobacter baumannii = assay: Antibacterial activity against Acinetobacter baumannii ARC 3495; assay type: functional
Pseudomonas aeruginosa [5] = assay: Antibacterial activity against Pseudomonas aeruginosa PAO1; assay type: functional
Pseudomonas aeruginosa [6] = assay: Ratio of MIC for Pseudomonas aeruginosa PAO1 to MIC for mexABCDXY-deficient Pseudomonas aeruginosa PAO1; assay type: functional
Procedure, shortened: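 MICs in μg/mL were determined for P. aeruginosa PAO1 and its isogenic efflux-pump knockout strain. Analogues were tested up to their highest soluble concentrations. The value is the parent-strain MIC divided by the knockout-strain MIC.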

Compound	MIC (Klebsiella pneumoniae) [µg/mL]	MIC (Pseudomonas aeruginosa [1]) [µg/mL]	IC50 (Escherichia coli [2]) [µM]	MIC (Escherichia coli [3]) [µg/mL]	MIC (Escherichia coli [4]) [µg/mL]	MIC (Acinetobacter baumannii) [µg/mL]	MIC (Pseudomonas aeruginosa [5]) [µg/mL]	Ratio (Pseudomonas aeruginosa [6])
CC(N)CCNC[C@H](O)C[C@@H](N)CC(=O)NN(C)CC(=O)O (some centres not stated)	64 (≈ 200 µM)	64 (≈ 200 µM)	3.4	64 (≈ 200 µM)	64 (≈ 200 µM)	64 (≈ 200 µM)	128 (≈ 401 µM)	–
CN(C)[C@@H]1C(O)=C(C(N)=O)C(=O)[C@@]2(O)C(O)=C3C(=O)c4c(O)cccc4[C@@](C)(O)[C@H]3C[C@@H]12 [TETRACYCLINE]	16 (≈ 36 µM)	0.25 (≈ 0.563 µM)	1.4	1 (≈ 2.25 µM)	0.5 (≈ 1.13 µM)	> 64	32 (≈ 72 µM)	128
CN(CC(=O)O)NC(=O)C[C@H](N)C[C@@H](O)CNCCC(N)=O	> 256	> 256	4	> 256	256 (≈ 802 µM)	> 256	> 256	–
CN(CC(=O)O)NC(=O)C[C@H](N)C[C@@H](O)CN [NEGAMYCIN]	32 (≈ 129 µM)	16 (≈ 64.4 µM)	1.7	16 (≈ 64.4 µM)	16 (≈ 64.4 µM)	16 (≈ 64.4 µM)	32 (≈ 129 µM)	–
GENTAMICIN	8	0.13	–	–	–	> 64	1	–
CNCCCNC[C@H](O)C[C@@H](N)CC(=O)NN(C)CC(=O)O	64 (≈ 200 µM)	256 (≈ 801 µM)	5.8	256 (≈ 801 µM)	256 (≈ 801 µM)	64 (≈ 200 µM)	256 (≈ 801 µM)	–
CN(CC(=O)O)N(C)C(=O)C[C@H](N)C[C@@H](O)CN	> 256	–	> 100	> 256	–	> 256	> 256	–
CN(CC(=O)O)NC(=O)C[C@H](N)C[C@@H](O)CNC[C@H](O)CN	64 (≈ 199 µM)	64 (≈ 199 µM)	0.73	64 (≈ 199 µM)	32 (≈ 99.6 µM)	32 (≈ 99.6 µM)	128 (≈ 398 µM)	–
CN(CC(=O)O)NC(=O)C[C@H](N)CCCN	128 (≈ 551 µM)	–	3.3	128 (≈ 551 µM)	–	128 (≈ 551 µM)	128 (≈ 551 µM)	–
CN(CC(=O)O)NC(=O)C[C@H](N)[C@H](O)[C@@H](O)CN	> 256	–	43	> 256	–	> 256	> 256	–
CN(CC(=O)O)NC(=O)C[C@H](N)C[C@@H](O)CNCc1ccccc1	128 (≈ 378 µM)	–	1	128 (≈ 378 µM)	–	> 256	> 256	–
CN(CC(=O)O)NC(=O)C[C@H](N)C[C@@H](O)CNCc1ccccn1	> 256	> 256	11	> 256	256 (≈ 754 µM)	> 256	> 256	–
CN(CC(=O)O)NC(=O)C[C@H](N)C[C@@H](O)CNCC(F)CN (some centres not stated)	128 (≈ 396 µM)	128 (≈ 396 µM)	3.6	256 (≈ 792 µM)	128 (≈ 396 µM)	256 (≈ 792 µM)	256 (≈ 792 µM)	–
CN(CC(=O)O)NC(=O)C[C@H](N)C[C@@H](O)CNC(CCN)c1ccccc1 (some centres not stated)	64 (≈ 168 µM)	32 (≈ 83.9 µM)	2.3	256 (≈ 671 µM)	128 (≈ 336 µM)	> 256	> 256	–
CN(C)CCCNC[C@H](O)C[C@@H](N)CC(=O)NN(C)CC(=O)O	256 (≈ 768 µM)	> 256	15	> 256	> 256	256 (≈ 768 µM)	> 256	–
CN(CC(=O)O)NC(=O)C[C@H](N)C[C@@H](O)CNCC1CNC1	64 (≈ 202 µM)	128 (≈ 403 µM)	3.9	256 (≈ 807 µM)	128 (≈ 403 µM)	128 (≈ 403 µM)	256 (≈ 807 µM)	–
CN(CC(=O)O)NC(=O)C[C@H](N)C[C@@H](O)CNCCCN	4 (≈ 13.1 µM)	8 (≈ 26.2 µM)	0.34	8 (≈ 26.2 µM)	16 (≈ 52.4 µM)	4 (≈ 13.1 µM)	16 (≈ 52.4 µM)	–
CN(CC(=O)O)NC(=O)C[C@H](N)C[C@@H](O)CNCCF	64 (≈ 217 µM)	256 (≈ 870 µM)	2.3	64 (≈ 217 µM)	128 (≈ 435 µM)	128 (≈ 435 µM)	> 256	–
CN(CC(=O)O)NC(=O)C[C@H](N)C[C@@H](O)CNCCCCN	16 (≈ 50.1 µM)	64 (≈ 200 µM)	0.74	32 (≈ 100 µM)	32 (≈ 100 µM)	16 (≈ 50.1 µM)	128 (≈ 401 µM)	–
CN(CC(=O)O)NC(=O)C[C@@H](N)C[C@@H](O)CN	256 (≈ 1030 µM)	–	13	> 256	–	256 (≈ 1030 µM)	> 256	–
CN(CC(=O)O)NC(=O)C[C@@H](N)C[C@@H](O)CNCCCN	64 (≈ 210 µM)	128 (≈ 419 µM)	2.8	128 (≈ 419 µM)	128 (≈ 419 µM)	32 (≈ 105 µM)	128 (≈ 419 µM)	–
CN(CC(=O)O)NC(=O)C[C@H](N)C[C@@H](O)CNCCCNC(=N)N	128 (≈ 368 µM)	256 (≈ 737 µM)	1.7	512 (≈ 1470 µM)	256 (≈ 737 µM)	64 (≈ 184 µM)	512 (≈ 1470 µM)	–
